Experimental data: ChEMBL document CHEMBL1649283, “In vitro activities of piperaquine, lumefantrine, and dihydroartemisinin in Kenyan Plasmodium falciparum isolates and polymorphisms in pfcrt and pfmdr1” (Antimicrob Agents Chemother, 2009)

Columns and labels:
Format in all cases: functional, organism-based
[1] = test system: Plasmodium falciparum; assay: Antiplasmodial activity against Plasmodium falciparum harboring wild type and mutant pfcrt-76 gene after 18 hrs by [3H]hypoxanthine incorporation assay
Summary of the method: (§1)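 Kenyan field isolates, culture-adapted in long term (some cryopreserved first), grown in RPMI 1640 with 15% human serum, HEPES, bicarbonate, glutamine and pABA. Genotyped at pfcrt 76 and pfmdr1 86 from dried blood spots. Threefold dilutions; 0.5% parasitemia, 1.5% hematocrit; 66 h at 37°C in 5% O2/5% CO2/90% N2, then [3H]hypoxanthine for 18 h. IC50 by nonlinear regression; each isolate measured twice.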

[2] = test system: Plasmodium falciparum; assay: Antiplasmodial activity against Plasmodium falciparum harboring mutant pfcrt-76 gene after 18 hrs by [3H]hypoxanthine incorporation assay; summary of the method: as §1
[3] = test system: Plasmodium falciparum; assay: Antiplasmodial activity against Plasmodium falciparum harboring mutant pfcrt-76 and wild type pfmdr-1-86 gene after 18 hrs by [3H]hypoxanthine incorporation assay; summary of the method: as §1
[4] = test system: Plasmodium falciparum; assay: Antiplasmodial activity against Plasmodium falciparum harboring mutant pfcrt-76 and mutant pfmdr-1-86 gene after 18 hrs by [3H]hypoxanthine incorporation assay; summary of the method: as §1
[5] = test system: Plasmodium falciparum; assay: Antiplasmodial activity against Plasmodium falciparum clinical isolate after 18 hrs by [3H]hypoxanthine incorporation assay; summary of the method: as §1
[6] = test system: Plasmodium falciparum; assay: Antiplasmodial activity against Plasmodium falciparum harboring wild type and mutant pfmdr-1-86 gene after 18 hrs by [3H]hypoxanthine incorporation assay; summary of the method: as §1
[7] = test system: Plasmodium falciparum; assay: Antiplasmodial activity against Plasmodium falciparum harboring wild type pfcrt-76 and wild type pfmdr-1-86 gene after 18 hrs by [3H]hypoxanthine incorporation assay; summary of the method: as §1
[8] = test system: Plasmodium falciparum; assay: Antiplasmodial activity against multidrug-sensitive Plasmodium falciparum 3D7 after 18 hrs by [3H]hypoxanthine incorporation assay
Summary of the method: (§2)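 Reference strains (multidrug-resistant V1S, drug-sensitive 3D7) in RPMI 1640 with 15% human serum. Threefold drug dilutions; 0.5% parasitemia, 1.5% hematocrit; 66 h at 37°C under 5% O2/5% CO2/90% N2, then [3H]hypoxanthine added for 18 h, freeze-thaw lysis, counting. IC50 by nonlinear regression of dose-response; four determinations per strain.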

[9] = test system: Plasmodium falciparum; assay: Antiplasmodial activity against multidrug-resistant Plasmodium falciparum […] after 18 hrs by [3H]hypoxanthine incorporation assay; summary of the method: as §2
[10] = test system: Plasmodium falciparum; assay: Antiplasmodial activity against Plasmodium falciparum harboring mutant pfmdr-1-86 gene after 18 hrs by [3H]hypoxanthine incorporation assay; summary of the method: as §1
[11] = test system: Plasmodium falciparum; assay: Antiplasmodial activity against Plasmodium falciparum harboring wild type pfcrt-76 and mutant pfmdr-1-86 gene after 18 hrs by [3H]hypoxanthine incorporation assay; summary of the method: as §1
[12] = test system: Plasmodium falciparum; assay: Antiplasmodial activity against Plasmodium falciparum harboring wild type pfmdr-1-86 gene after 18 hrs by [3H]hypoxanthine incorporation assay; summary of the method: as §1
[13] = test system: Plasmodium falciparum; assay: Antiplasmodial activity against Plasmodium falciparum harboring wild type pfcrt-76 gene after 18 hrs by [3H]hypoxanthine incorporation assay; summary of the method: as §1

CCN(CC)CCCC(C)Nc1ccnc2cc(Cl)ccc12 (configuration not stated) [CHLOROQUINE]
IC50 [1]: 21 nM
IC50 [2]: 57 nM
IC50 [3]: 54 nM
IC50 [4]: 72 nM

CCCCN(CCCC)CC(O)c1cc(Cl)cc2c1-c1ccc(Cl)cc1/C2=C/c1ccc(Cl)cc1 (configuration not stated) [LUMEFANTRINE]
IC50 [5]: 50 nM
IC50 [1]: 67 nM
IC50 [2]: 43 nM
IC50 [6]: 57 nM
IC50 [7]: 173 nM
IC50 [3]: 99 nM
IC50 [4]: 31 nM
IC50 [8]: 96 nM
IC50 [9]: 24 nM
IC50 [10]: 43 nM
IC50 [11]: 63 nM
IC50 [12]: 124 nM

Clc1ccc2c(N3CCN(CCCN4CCN(c5ccnc6cc(Cl)ccc56)CC4)CC3)ccnc2c1 [PIPERAQUINE]
IC50 [5]: 32 nM
IC50 [2]: 38 nM
IC50 [8]: 27 nM
IC50 [9]: 42 nM
IC50 [13]: 35 nM

C[C@H]1[C@@H](O)O[C@@H]2O[C@@]3(C)CC[C@H]4[C@H](C)CC[C@@H]1[C@@]24OO3 [ARTENIMOL]
IC50 [5]: 2 nM
IC50 [2]: < 25 nM
IC50 [8]: 2 nM
IC50 [9]: 2 nM
IC50 [10]: 2 nM
IC50 [12]: 3 nM
